Source: PubChem BioAssay
Results filed as inconclusive are left out.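 How the source made its calls, unless noted: active means cell viability at or below a set limit in both duplicate runs, the limit being the all-compound median minus 4 SD (cut at about 23% in these data, passing the limit was not always enough); inconclusive means no clear call, values can overlap the other calls; inactive means the rest.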

Experiments:
[1] = OD615 S. cerevisiae growth inhibition, permissive medium, pilot counter-assay, permissive growth control for S. cerevisiae lifespan shortening project (AID 705;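 active means growth inhibition above 25% in both replicates, a cutoff set 3 SD above the mean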); settings: OD615, 24 h, at 10 µM, hits give high values
Procedure, shortened: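 Test system: Saccharomyces cerevisiae strain carrying genetically modified DeaD replicative-lifespan system; buffer or medium: SC raffinose/galactose permissive medium; dosing: one dose 10 µM, DMSO 0.25% final; times: 24 h exposure, 30 °C; measured by: OD at 615 nm; read-out basis: growth inhibition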

[2] = Restrictive medium S. cerevisiae growth inhibition, OD615, pilot screen of yeast lifespan reduction project, restrictive growth control (AID 706;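 active means growth inhibition above a set limit, 3 SD over mean compound inhibition, in both replicates, cut at about 43% in these data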;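 further: modified DeaD lifespan yeast strain shifted to restrictive glucose medium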); settings: OD615, 48 h, at 10 µM, hits give high values
Procedure, shortened: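 material = engineered S. cerevisiae DeaD strain | buffer or medium = glucose-based CSMM-D restrictive medium | dosing = one concentration, 10 µM final, 0.25% DMSO | schedule = 4 h pre-growth plus 48 h compound exposure, 30 °C | detection = OD615 absorbance reading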

[3] = viability gain of MRP-1-high H69AR cells under doxorubicin, pilot screen, MRP-1 activator project, CellTiter-Glo, duplicate (AID 807;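 active means viability increase at or above a cutoff of the median across tested compounds plus 3 SD, cut at about 8.5% in these data, passing the limit was not always enough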;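 further: compound pretreatment 18-22 h then 72 h combined with doxorubicin; 0% = doxorubicin alone and 100% = vehicle without doxorubicin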); settings: H69AR viability with doxorubicin, CellTiter-Glo luminescence; at 10 µM; hits give high values
[4] = growth suppression of beta-catenin knockout HCT116, pilot screen, human colon tumor cells (AID 823); settings: CellTiter-Glo, 60 h, at 10 µM, hits give low values;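 further: 0% = wells killed by 20 µM Hyamine and 100% = untreated DMSO cell wells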
[5] = growth suppression of PTEN-deleted HCT116, pilot screen, cell-based, HCT116 clonal line, CellTiter-Glo (AID 824;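 active means viability at or below 27.92% in each of two runs, the all-compound median minus 4 SD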;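 further: 0% = 20 µM Hyamine control and 100% = vehicle cell control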); settings: 60 h, at 10 µM, hits give low values
[6] = inhibitors of the yeast RAM network, pilot screen, dse1pr::URA3 reporter, 5-FOA selection (AID 869;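 active means inhibition over a set limit, the all-compound mean plus 3 SD, in both replicate runs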;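 further: 0% = DMSO wells with no growth and 100% = 10 µM 1-NA-PP1 with full growth; RAM network block rescues cells from 5-FOA so hits raise OD615 growth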); settings: S. cerevisiae dse1pr::URA3 5-FOA growth, OD615, 2 d; at 10 µM; hits give high values; strain carries analog-sensitive mutant Cbk1 kinase
[7] = RAM signaling pathway blockade in yeast – S. cerevisiae, Pdr1DBD-CYC8 efflux-inhibited sensitized strain, primary screen (AID 1298;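 active means RAM network inhibition above 8.4% in each of two replicates, 3 SD over the compound average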;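 further: 0% = DMSO untreated cells without growth and 100% = 10 µM 1-NA-PP1 full growth; higher means more yeast growth rescued from 5-FOA killing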); settings: S. cerevisiae cbk1-as DSE1-URA3 strain, 5-FOA growth OD615, 2 d; at 50 µM; hits give high values

Cc1ccc2ccc(S(=O)(=O)n3nc(C)cc3C)cc2c1
inactive: growth inhibition [1] -6.58% | growth inhibition [2] 2.99% | viability increase [3] -1.12% | viability [4] 84.9% | viability [5] 81.2% | inhibition [6] 2.06% | RAM network inhibition [7] 5.5%

Cc1ccc(C)c(C(=O)CSc2n[nH]c(C)n2)c1
inactive: growth inhibition [1] 0.045% | growth inhibition [2] 11.3% | viability increase [3] -0.91% | viability [4] 102% | viability [5] 102% | inhibition [6] 1.77% | RAM network inhibition [7] 1.5%

Cc1cc(NC(=O)CSc2nnc(C)c(=O)[nH]2)no1
inactive: growth inhibition [1] -0.975% | growth inhibition [2] 1.15% | viability increase [3] 0.9% | viability [4] 112% | viability [5] 101% | inhibition [6] 2.48% | RAM network inhibition [7] 1.75%

N#CCn1c(C2CCCCC2)nc2ccccc2c1=O
inactive: growth inhibition [1] -27% | growth inhibition [2] -22.9% | viability increase [3] -4.23% | viability [4] 90.2% | viability [5] 84.5% | inhibition [6] 0.79% | RAM network inhibition [7] 3.71%

CCC(=O)c1cc2c(cc1NC(=O)c1cccs1)OCCO2
inactive: growth inhibition [1] -5.85% | growth inhibition [2] -7.54% | viability increase [3] -6.83% | viability [4] 69.2% | viability [5] 75.2% | inhibition [6] 1.38% | RAM network inhibition [7] 9.21%

Cc1ccc(-c2nc(CS(=O)CC(=O)N3CCN(c4ncccn4)CC3)c(C)o2)cc1 (stereo not drawn)
inactive: growth inhibition [1] -0.52% | growth inhibition [2] 10.7% | viability increase [3] -2.28% | viability [4] 76.8% | viability [5] 90.2% | inhibition [6] 2.31% | RAM network inhibition [7] 4.78%

Cc1ccccc1CSc1nnc(-c2ccco2)n1Cc1ccco1
inactive: growth inhibition [1] 5.54% | growth inhibition [2] 10.2% | viability increase [3] -4.14% | viability [4] 82.6% | viability [5] 82.4% | inhibition [6] 0.145% | RAM network inhibition [7] 0.99%

CC(=O)Nc1nc2cc3c(cc2s1)OCO3
inactive: growth inhibition [1] -3.77% | growth inhibition [2] -8.01% | viability increase [3] -1.9% | viability [4] 96.4% | viability [5] 91.9% | inhibition [6] 1.81% | RAM network inhibition [7] 5.55%

O=C1CC(c2ccc(S(=O)(=O)NCc3ccncc3)cc2)CN1 (stereo not drawn)
inactive: growth inhibition [1] -10.3% | growth inhibition [2] -7.88% | viability increase [3] -0.07% | viability [4] 99.7% | viability [5] 97.2% | inhibition [6] 1.73% | RAM network inhibition [7] 1.15%

COCCN(CCOC)Cc1c(C)[nH]c2c(C)c(C)ccc2c1=O
inactive: growth inhibition [1] -16.2% | growth inhibition [2] -9.49% | viability increase [3] -1.96% | viability [4] 96.8% | viability [5] 100% | inhibition [6] 2.54% | RAM network inhibition [7] 3.28%

O=C1NCCCC1C(=O)N1CCN(C(=O)c2ccco2)CC1 (stereo not drawn)
inactive: growth inhibition [1] -3.22% | growth inhibition [2] -1.05% | viability increase [3] -0.63% | viability [4] 106% | viability [5] 98.6% | inhibition [6] -0.03% | RAM network inhibition [7] 0.31%

COc1ccc(C2C(C(=O)N3CCCCC3)CCC(=O)N2c2cc(OC)c(OC)c(OC)c2)cc1 (stereo not drawn)
inactive: growth inhibition [1] -15% | growth inhibition [2] -5.94% | viability increase [3] -7.12% | viability [4] 100% | viability [5] 89% | inhibition [6] 0.98% | RAM network inhibition [7] 5.22%

Cc1cc(C)c(C#N)c(Nc2ccc3c(c2)OCCO3)n1
inactive: growth inhibition [1] 0.055% | growth inhibition [2] -10.2% | viability increase [3] -1.17% | viability [4] 97.6% | viability [5] 93.9% | inhibition [6] 0.915% | RAM network inhibition [7] 0.66%

Nc1nc2n(n1)C(c1ccc(Cl)cc1)CC(c1ccc(F)cc1)N2 (stereo not drawn)
inactive: growth inhibition [1] -3.33% | growth inhibition [2] 13% | viability increase [3] 5.31% | viability [4] 92.5% | viability [5] 80.8% | inhibition [6] 0.43% | RAM network inhibition [7] 5.91%

Cc1oc2cc(O)ccc2c(=O)c1N1C(=O)c2ccccc2C1=O
inactive: growth inhibition [1] -5.69% | growth inhibition [2] 0.06% | viability increase [3] 1.85% | viability [4] 98.2% | viability [5] 99.8% | inhibition [6] 1.11% | RAM network inhibition [7] 1.15%

CCOC(=O)c1ccc(Nc2cc(C)nc(-c3ccccc3O)n2)cc1
inactive: growth inhibition [1] -6.03% | growth inhibition [2] -3.53% | viability increase [3] 1.42% | viability [4] 78.5% | viability [5] 75.8% | inhibition [6] -0.345% | RAM network inhibition [7] 1.54%

CC(=O)c1c(Nc2ccc3c(c2)OCCO3)oc(C)cc1=O
inactive: growth inhibition [1] -21.9% | growth inhibition [2] 0.47% | viability increase [3] -5.39% | viability [4] 110% | viability [5] 100% | inhibition [6] 0.68% | RAM network inhibition [7] -2.1%

CCOc1ccccc1Nc1nc2ccccc2n2cnnc12
inactive: growth inhibition [1] -17% | growth inhibition [2] -2.87% | viability increase [3] -6.33% | viability [4] 81.6% | viability [5] 85.7% | inhibition [6] 3.04% | RAM network inhibition [7] 6.66%

Cc1ccc(CNC(=O)c2cc3c(-c4ccc(Cl)cc4)nn(C)c3s2)o1
inactive: growth inhibition [1] -7.97% | growth inhibition [2] -5.61% | viability increase [3] -6.4% | viability [4] 53.9% | viability [5] 48.7% | inhibition [6] 3.25% | RAM network inhibition [7] 2.13%

O=C(CSc1nnc(Cc2cc(=O)[nH]c(=O)[nH]2)n1-c1ccc(Cl)cc1)NC1CCCC1
inactive: growth inhibition [1] -14.1% | growth inhibition [2] -17.7% | viability increase [3] -0.76% | viability [4] 108% | viability [5] 104% | inhibition [6] 1.92% | RAM network inhibition [7] 0.32%

CCOC(=O)Cn1c(=O)oc2cc(S(=O)(=O)Nc3ccc(F)cc3)ccc21
inactive: growth inhibition [1] -7.54% | growth inhibition [2] -3.97% | viability increase [3] 0.5% | viability [4] 96.7% | viability [5] 106% | inhibition [6] 1.07% | RAM network inhibition [7] 7.5%

O=C(Nc1cccnc1)C(Cc1ccccc1)n1cccc1 (stereo not drawn)
inactive: growth inhibition [1] -15.5% | growth inhibition [2] -13.4% | viability increase [3] -4.93% | viability [4] 102% | viability [5] 91.8% | inhibition [6] 0.44% | RAM network inhibition [7] 4.6%

O=C(COC(=O)C1CCCO1)Nc1cccc(C(F)(F)F)c1 (stereo not drawn)
inactive: growth inhibition [1] -22.8% | growth inhibition [2] -15.9% | viability increase [3] 0% | viability [4] 91.8% | viability [5] 94.5% | inhibition [6] 1.63% | RAM network inhibition [7] 2.45%

CCCN(CCC)S(=O)(=O)c1ccc(C(=O)N2CCC(=O)c3ccccc32)cc1
inactive: growth inhibition [1] -0.75% | growth inhibition [2] 1.45% | viability increase [3] -5.63% | viability [4] 81.2% | viability [5] 89.7% | inhibition [6] 2.23% | RAM network inhibition [7] 0.93%
